PfHsp90 set2 – growth inhibition of PfHsp90-expressing yeast, primary screen, antimalarial PfHsp90 inhibitor project, S. cerevisiae, BacTiter-Glo luminescence, single point, set 2. BacTiter-Glo ATP, 48 h; yeast lacking PDR1 and PDR3 efflux regulators. inhibition, % at 9.4 µM. 310,000 tested, 0.32% active;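 active = every replicate shows inhibition above about 80%, whatever the replicate mean, limit read from the data; inconclusive = mean inhibition reaches the set limit but some replicate falls short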
CaV13 FRET inh – Disruptors of the CACNA1D IQ motif to Ca2+-dependent inactivation inhibitor domain association, primary screening, Förster resonance energy transfer in intact living …. 340,000 tested, 0.098% active. HEK cells, CFP/YFP FRET ICDI-IQ, plate reader, 10 min; percent FRET-ratio fall versus neutral wells. inhibition, % at 12.3 µM;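 active = mean replicate inhibition of at least 30% and at least 1% of replicates passing that level; inconclusive = only one of the two criteria is met; inactive = neither criterion is met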
PvdQ acylase – P. aeruginosa PvdQ acylase inhibitors, primary screen, biochemical, fluorescence, plate reader and imaging, single point. PvdQ acylase [Pseudomonas aeruginosa LESB58]. inhibition, % at 10 µM. purified PvdQ acylase. 340,000 tested, 0.063% active; in the data active = inhibition above about 30%, passing the limit was not always enough; inconclusive = no clear call, values can overlap the other calls
N-glyco inh – increase of ERlucT glycosylation luciferase signal, primary screen, N-linked glycosylation inhibitor project, D54 ERlucT cells, luminescence, set 2. AID 588692, 2011. D54 ERlucT glycosylation luciferase reporter, 24 h; percent of 100 nM tunicamycin response. 360,000 tested, 0.23% active. reporter increase, % at 12.5 µM;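 active = mean luciferase reporter signal, scaled so untreated is 0 and the glycosylation-blocking control 100, at or above a set limit in every replicate; inconclusive = mean reaches the limit but not every replicate does; inactive = mean below the limit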;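 note: luciferase carries N-glycosylation sites so blocking glycosylation raises the light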
HSF1 activator – HSF-1 activators, primary screen, NIH3T3-HGL cells, MG132 stress, luminescence, single point; NIH3T3-HGL HSF-1 luciferase reporter, 8 h; 100% = twice DMSO control signal; activation, % at 9 µM; 300,000 tested, 1.7% active;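 active = mean replicate activation of at least 50% with a set share of replicates each reaching 50%; inconclusive = only one of those two conditions met; inactive = mean below 50% and too few replicates reaching it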
T cruzi inh – inhibitors of intracellular T. cruzi growth, primary screen, luminescence, NIH3T3 host cells | T. cruzi beta-gal in NIH3T3, 90 h | inhibition, % (no concentration beside the values) | 300,000 tested, 1.4% active | AID 1885, 2009;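 active = mean inhibition across valid replicates above about 55%, limit read from the data; inconclusive = mean below that limit but half or more replicates reach it; inactive = mean below it, under half of replicates reach it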;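 note: signal also drops with host cell toxicity which is not excluded here; higher percent means less beta-gal luminescence so fewer parasites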
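System: mouse NIH/3T3 fibroblasts infected with β-gal-expressing T. cruzi Tulahuen C4 / Input: NIH/3T3 cells, 5,000 per well / Buffer or medium: Low-serum DMEM with 2% FBS / Probe or stimulus: 5000 reporter trypomastigotes per well / Schedule: ≥90 h infection period, 3 h prior cell attachment / Measured by: GalScreen luminescence, 60 min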
Numbers stand for hits; – = inactive; ? = inconclusive; · = no result shown; ! = not active in a repeat. Only some compounds are listed: those with a hit (about 3% of all), similar ones and a draw of the others.

SMILES	PfHsp90 set2	CaV13 FRET inh	PvdQ acylase	N-glyco inh	HSF1 activator	T cruzi inh
CCOC(=O)c1c(NC(=O)CSc2nnc(CNc3ccc(F)cc3)o2)sc(C)c1C	–	–	–	–	–	–
Cc1ccc2oc(=O)cc(CN3CCN(C/C=C/c4ccccc4)CC3)c2c1	–	–	–	–	–	56.6
O=C(Nc1ccccc1)c1ccc(CSc2ncccn2)cc1	–	·	–	–	87	–
CCNc1nc(NC(C)C)nc(NS(=O)(=O)c2ccc(C)cc2)n1	–	–	–	–	–	–
CCOC1=C2CN(S(=O)(=O)c3ccc(C)cc3)C(c3ccc(C)cc3)CC2N(S(=O)(=O)c2ccc(C)cc2)C(c2ccccc2)C1 (stereo not given)	·	–	·	·	·	·
CC(=O)NC(c1ccc(C)cc1)c1cc(Cl)c2cccnc2c1O (stereo not given)	114.5	–	–	–	–	62.4
C[C@H]1COc2cc(N3CCCC3)ccc2S(=O)(=O)N1	·	–	·	·	·	·
CCN1CCSc2ccc(C(=O)NCc3cccc(F)c3)cc21	–	–	–	–	–	–
CCOC(=O)c1sc2nc(-c3cccnc3)ccc2c1N	–	–	–	–	75	–
CCN(CC)CCN(C(=O)c1ccc(Br)s1)c1nc2cc3c(cc2s1)OCO3	–	–	–	–	·	–
O=C(Nc1nc(-c2ccccc2)cs1)C1CCCN(S(=O)(=O)c2ccccc2)C1 (stereo not given)	–	–	–	–	–	61
COC(=O)c1ccc(/C=C2/SC(=S)N(CCCC(=O)Nc3ccccn3)C2=O)cc1	–	–	–	–	–	–
CCCCNC(=O)CCc1c(C)nc2c(c(C)nn2-c2ccccc2)c1C	–	–	–	–	–	55
COC(=O)c1cc2c(c3c4cc(C)ccc4n(C(=O)c4ccccc4)c13)C(=O)N(Cc1ccccc1)C2	·	–	·	·	·	·
CCCCNC(=O)c1nc(C2CCN(S(=O)(=O)c3ccc(OC(F)(F)F)cc3)CC2)oc1-c1ccccc1	·	–	·	·	·	·
Cc1nc(CCNC(=O)Cc2ccc(F)cc2)cs1	–	–	–	–	–	–
COC(=O)C1Cc2c([nH]c3ccccc23)C2(CCN(Cc3ccccc3)CC2)N1 (stereo not given)	–	–	–	–	–	71
Fc1cccc(F)c1/C=N/Nc1ccccn1	–	–	–	–	?	–
O=C(CSc1ccc(-c2nc3ccccc3[nH]2)cn1)Nc1ccc(S(=O)(=O)NC2CC2)cc1	–	–	–	–	51	–
O=C(c1cccc(C(F)(F)F)c1)C1CCCN(Cc2ccc(OCCO)cc2)C1 (stereo not given)	–	–	–	–	–	63
O=C(NCC[C@@H]1CC[C@@H](NS(=O)(=O)c2ccccc2)[C@@H](CO)O1)c1cc(Cl)cc(Cl)c1	·	–	·	·	·	·
C[C@@H]1CN([C@@H](C)CO)C(=O)CCCn2cc(nn2)CO[C@H]1CN(C)C(=O)Nc1cccc(Oc2ccccn2)c1	·	–	·	·	·	·
COc1cccc(/C=N/NC(=O)c2c(-c3ccccc3)noc2C)c1	–	–	–	–	–	–
CC(=O)O[C@@H]1C=C[C@@H](C#Cc2ccc(C(C)(C)C)cc2)O[C@@H]1COC(=O)NCc1ccccc1	·	–	·	·	·	·
COC(=O)[C@]12C[C@H](CC(=O)NCC3CCCCC3)C(=O)N(Cc3ccc4c(c3)OCO4)C1=C[C@H](C(C)(C)C)O[C@@H]2C	·	–	·	·	·	·
SMILES	PfHsp90 set2	CaV13 FRET inh	PvdQ acylase	N-glyco inh	HSF1 activator	T cruzi inh
COc1cccc(NC(=O)CSc2c3c(nc4ccccc24)CCCC3)c1	–	–	–	–	62.0	–
NS(=O)(=O)c1ccc(NC(=O)c2cccc3cc4ccccc4nc23)cc1	–	–	–	62	·	·
CC1c2ccccc2SC(CCCN(C)C)c2ccccc21 (stereo not given)	–	–	–	–	–	55
c1ccc(-c2nnc(-c3ccccn3)nc2NC2CCCCC2)cc1	103	–	–	–	–	–
Cc1cc2nc(-c3ccccc3)c(CC(C)(C)C)n2c(C)c1Br	·	–	·	–	·	·
N#C/C(=C\c1ccc([N+](=O)[O-])cc1)c1ccccn1	–	–	?	–	73	–
Cc1nn(C)c(C(=O)Nc2ccn(Cc3c(F)c(F)cc(F)c3F)n2)c1[N+](=O)[O-]	–	–	–	–	–	–
CCN(CC)S(=O)(=O)c1ccc(N2CCOCC2)c(NC(=O)c2ccccc2F)c1	–	–	–	–	–	–
O=[N+]([O-])c1ccc(S(=O)Cc2ccccc2)c([N+](=O)[O-])c1 (stereo not given)	137	–	–	–	·	·
CCOc1ccc(Nc2oc(-c3ccc(Cl)cc3)nc2C#N)cc1	·	·	–	–	–	–
CCc1c(C#N)c(SCCC(=O)Nc2ccc(F)cc2)nc2c1C(=O)CC(C)(C)C2	–	–	–	–	–	56
CCOc1ccc(/C=N/N(C)c2ccccc2)cc1OC	–	–	–	–	73.1	–
CN(c1ccccc1)S(=O)(=O)c1ccc(Cl)c(C(=O)Nc2ccc(-c3nc4ccccc4[nH]3)cc2)c1	–	–	–	–	–	57.0
O=C(Nc1ccncc1)c1cc(S(=O)(=O)N2CCN(c3ccccc3)CC2)ccc1Cl	–	–	–	–	–	61
O=C(N=Nc1c(O)[nH]c2c(Cl)cc(Cl)cc12)c1ccccc1O	·	–	·	·	·	·
COc1ccccc1C(=O)C1CCCN(Cc2ccc(Oc3ncccn3)cc2)C1 (stereo not given)	·	–	–	–	–	73
O=C(COc1ccccc1Cl)Nc1ccc(Cl)cn1	·	–	–	–	106	–
CCOC(=O)C1=C(C)NC(=O)NC1c1ccc([N+](=O)[O-])o1 (stereo not given)	–	–	–	–	–	–
COC(=O)c1ccc(/C=C(\C#N)c2ccccn2)cc1	–	–	71	–	86	–
CC1(C(=O)NS(=O)(=O)C2CC2)CCCN(C(=O)COCc2ccccc2)C1 (stereo not given)	·	–	·	–	·	·
C[C@H](NC(=O)[C@@H]1CCCN1C(=O)[C@@H]1CCCN1C(=O)c1cccs1)c1ccccc1	·	–	·	·	·	·
COc1ccc(CN2C[C@@H](CO)O[C@@H](n3cnc4c(N(C)C)ncnc43)C2)cc1	·	–	·	–	·	·

Compound activity: PubChem BioAssay, Broad Institute
